Test results taken from ChEMBL document CHEMBL4334439, “Discovery, Optimization, and Target Identification of Novel Potent Broad-Spectrum Antiviral Inhibitors” (J Med Chem, 2019).
Active and inactive are the calls of the source. The rule behind the calls is not given here.

Columns and labels:
[1] = test system: Hepatitis C virus; assay: Antiviral activity against EGFP-fused HCV JFH-1 harboring K78E/E2-G451R/NS3-M260K/NS5A-T462I mutation infected in human Huh7.5.1 cells assessed as reduction in viral RNA level after 2 days in presence of ribavirin by qRT-PCR analysis; type: functional, organism-based; conditions: Hepacivirus hominis
Summary of the method: (§1)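 Huh7.5.1 cells at 1×10^4/well, grown overnight at 37 °C. HCVcc was mixed with serially diluted compound (top 30 or 6 μM), given alone or with the named drug, and added to the cells. Viral RNA was read by qRT-PCR after 2 days. EC50 is the concentration giving 50% RNA reduction.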

[2] = test system: Hepatitis C virus; assay: Antiviral activity against EGFP-fused HCV JFH-1 harboring K78E/E2-G451R/NS3-M260K/NS5A-T462I mutation infected in human Huh7.5.1 cells assessed as reduction in viral RNA level after 2 days in presence of daclatasvir by qRT-PCR analysis; type: functional, organism-based; conditions: Hepacivirus hominis; summary of the method: as §1
[3] = Cytotoxicity against human Huh7.5.1 cells infected with ZIKV assessed as decrease in cell viability after 48 hrs by WST1 assay; type: cell-based
Summary of the method: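 Cells seeded at 1 × 10^4 per well and cultured overnight at 37 °C, then incubated 48 h with serially diluted compounds. Viability read with WST-1 reagent as absorbance at OD450/OD630.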

[4] = test system: Hepatitis C virus; assay: Antiviral activity against EGFP-fused HCV JFH-1 harboring K78E/E2-G451R/NS3-M260K/NS5A-T462I mutation infected in human Huh7.5.1 cells assessed as combination index after 2 days in presence of sofosbuvir by qRT-PCR analysis; type: functional, Hepacivirus hominis
Summary of the method: (§2)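 In HCVcc-infected Huh7.5.1 cells (1×10^4/well, overnight, 37 °C), compound was given at various concentrations alone or with the named approved antiviral. After 2 days HCV RNA was quantified by qRT-PCR to derive the combination index.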

[5] = test system: Hepatitis C virus; assay: Antiviral activity against EGFP-fused HCV JFH-1 harboring K78E/E2-G451R/NS3-M260K/NS5A-T462I mutation infected in human Huh7.5.1 cells assessed as combination index after 2 days in presence of cyclosporin A by qRT-PCR analysis; type: functional, Hepacivirus hominis; summary of the method: as §2
[6] = test system: Hepatitis C virus; assay: Antiviral activity against GFP-fused HCV JFH-1 harboring K78E/E2-G451R/NS3-M260K/NS5A-T462I mutant infected in human Huh7.5.1 cells assessed as reduction in viral infection preincubated for 2 hrs followed by viral infection and measured after 48 hrs by epifluorescence microscopic analysis; type: functional, organism-based; conditions: Hepacivirus hominis
Summary of the method: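 Huh7.5.1 cells at 3×10^4/well, cultured overnight at 37 °C in 5% CO2, were pretreated 2 h with compound over 0.0004–0.05 μM. Cells were then infected with HCV-GFP at MOI 1, and GFP expression was imaged by epifluorescence microscopy at 48 hpi.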

[7] = Selectivity index, ratio of CC50 for human RD cells to EC50 for EV71(FY)-Luc infected in human RD cells; type: toxicity, cell-based; conditions: read-out: Ratio CC50/EC50
Summary of the method: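 RD cells seeded at 1×10^4/well and cultured overnight, then infected with EV71(FY)-Luc at MOI 1 and treated with compound straight away. EC50 is the 50% drop in luminescence or RNA. CC50 comes from a 48 h serial-dilution exposure at 1×10^4 cells/well, read by WST-1 (OD450/OD630).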

[8] = test system: Hepatitis C virus; assay: Antiviral activity against EGFP-fused HCV JFH-1 harboring K78E/E2-G451R/NS3-M260K/NS5A-T462I mutation infected in human Huh7.5.1 cells assessed as combination index after 2 days in presence of daclatasvir by qRT-PCR analysis; type: functional, Hepacivirus hominis; summary of the method: as §2
[9] = test system: Hepatitis C virus; assay: Antiviral activity against HCV JFH-1 pseudotyped viral particle infected in HEK293T cells cotransfected with pCDN3.1-JFH1-cE1E2 plasmid encoding envelope with full length JFH1 and pNL4-3R-E-luciferase construct by luciferase reporter gene assay; type: functional, organism-based, Hepacivirus hominis; conditions: JFH-1, HEK-293T
Summary of the method: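 HCVpp came from HEK293T co-transfected with the JFH1 E1E2 plasmid and pNL4-3R-E-luciferase. Supernatant was harvested at 48 h, filtered and luciferase-standardised for input. Virus was mixed with serially diluted compound (top 30 or 6 μM) and added to cells. Luminescence was read; EC50 is 50% signal reduction.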

[10] = test system: Hepatitis C virus; assay: Antiviral activity against HCV infected in human Huh7.5.1 cells assessed as decrease in viral infection; type: functional, organism-based, Hepacivirus hominis; conditions: Huh-7.5.1
[11] = test system: Severe fever with thrombocytopenia syndrome virus; assay: Antiviral activity against SFTSV infected in African green monkey Vero cells assessed as reduction in viral titre measured at 4 days post infection; type: functional; conditions: 96 h
[12] = target: Heat shock protein HSP90 (Homo sapiens) (UniProt P07900+P08238); assay: Binding affinity to HSP90 (unknown origin); type: protein assay
[13] = Selectivity index, ratio of CC50 for African green monkey Vero cells to EC50 for RSV infected in African green monkey Vero cells; type: toxicity; conditions: read-out: Ratio CC50/EC50

## CCN(CC)c1ccc(Oc2ccc(-c3[nH]c4cccc(F)c4c(=O)c3C)cc2F)cc1
[1]
  Activity: Dose-dependent effect
[2]
  Activity: Dose-dependent effect
[3]
  CC50 at 48 h: > 2500 nM
[4]
  CI: >50
[5]
  CI: >50
[6]
  Activity: Dose-dependent effect
[7]
  selectivity ratio: > 625
[8]
  CI: >=10 - 50
[9]
  EC50: > 50000 nM
[10]
  EC50: 15 nM
[11]
  EC50: 300 nM
[12]
  Activity: inactive
[13]
  selectivity ratio: > 41
